Laboratory results taken from ChEMBL document CHEMBL4699493, “Development of Bis-cyclic Imidazolidine-4-one Derivatives as Potent Antibacterial Agents” (J Med Chem, 2020).
Values after ≈ are worked out from the molar mass of the structure shown. Active and inactive are the calls of the source. No cut-off for these calls is given here.

Assays:
Escherichia coli [1] = assay: Bactericidal activity against Escherichia coli ATCC 25922 at 24 to 48 microg/ml measured after 30 mins by time kill assay; assay type: functional, organism-based; details: dose microg/ml 24-48, time 30.0 min
Outline: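 Mid-log bacteria at 10^6 CFU/mL incubated with compound (12, 24, 48 μg/mL) at 37 °C for 10, 30, 60, 120 min; untreated control. Mixtures diluted 10^4-fold, plated on TSB agar, incubated 20 h at 37 °C, colonies counted and plotted against time. Three repeats.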

Klebsiella pneumoniae [2] = assay: Antibacterial activity against Klebsiella pneumoniae ATCC 13383 in presence of divalent Ca2+; assay type: functional
Outline: (§1)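 MIC by the standard TSB broth dilution method, in TSB made with DI water and supplemented with CaCl2 to 2 mM. Inoculum of log-phase bacteria at 10^6 CFU/mL. MIC = lowest concentration completely inhibiting growth.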

Klebsiella pneumoniae [3] = assay: Antibacterial activity against Klebsiella pneumoniae ATCC 13383 in presence of monovalent Na+ and K+; assay type: functional
Outline: (§2)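 MIC by the standard broth dilution method, in medium made by dissolving TSB powder in 1× PBS (7.5 g per 250 mL), autoclaved, to supply Na+ and K+. Inoculum of log-phase bacteria at 10^6 CFU/mL. MIC = lowest concentration completely inhibiting growth.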

Cell membrane [4] = assay: Induction of cell membrane disruption in methicillin-resistant Staphylococcus aureus ATCC 33591 assessed as propidium iodide-positive cells at 2 times MIC after 2 hrs by fluorescence microscopic analysis; assay type: subcellular
Outline: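 A 10^6 CFU/mL suspension was diluted 100-fold and treated at 2× MIC for 2 h. Cells were pelleted (4000g, 15 min, 4 °C), washed three times in PBS, then stained 15 min with PI (5 μg/mL) and DAPI (10 μg/mL). Imaged by oil-immersion fluorescence microscopy alongside an untreated control. Three repeats in duplicate.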

Cell membrane [5] = assay: Induction of inner membrane permeabilization in Escherichia coli ATCC 25922 at 2 times MIC measured for 12 mins by propidium iodide staining based fluorescence microscopic analysis; assay type: functional, subcellular
Outline: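 Mid-log bacteria pelleted at 1000g, washed three times in 5 mM HEPES/5 mM glucose, and resuspended to 10^6 CFU/mL. PI added (50 μL of a 10 μM solution to 150 μL of cells). Fluorescence (ex 535 nm, em 617 nm) read every 2 min for about 8 min, then compound added and reading continued for 12 min. Water added as the no-drug control. Three repeats.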

[6] = system: Staphylococcus epidermidis; assay: Antibacterial activity against methicillin-resistant Staphylococcus epidermidis RP62A; assay type: functional
Outline: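 Broth microdilution in TSB. Strains were grown 16 h, subcultured 6 h to log phase, then diluted to 10^6 CFU/mL by OD600. Compound came from a 5 mg/mL DMSO stock diluted in TSB and serially diluted, top final concentration 25 μg/mL. MIC was the lowest concentration giving complete growth inhibition. Done ≥3 times in duplicate.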

Cell membrane [7] = assay: Induction of inner membrane permeabilization in methicillin-resistant Staphylococcus aureus ATCC 33591 at 2 times MIC measured for 12 mins by propidium iodide staining based fluorescence microscopic analysis; assay type: functional, subcellular
Outline: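 Mid-log cells were washed in 5 mM HEPES/5 mM glucose and set at 10^6 CFU/mL, then mixed with PI (10 μM stock). Baseline fluorescence (ex 535/em 617 nm) was read about 8 min at 2-min intervals. Compound was then added and reading continued for 12 min. Water-only negative control; three repeats.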

HeLa = assay: Cytotoxicity against human HeLa cells after 24 hrs by MTT assay; assay type: cell-based
Outline: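 HeLa cells seeded at 5 × 10^3 cells/well, attached 24 h at 37 °C, 5% CO2, then exposed to a range of compound concentrations in growth medium for 24 h. Viability read with CCK-8 reagent, absorbance at 490 nm after 1 h. Triplicate wells, three repeats.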

Escherichia coli [8] = assay: Antibacterial activity against Escherichia coli ATCC 25922 in presence of monovalent Na+ and K+; assay type: functional; outline: as §2
Staphylococcus aureus = assay: Antibacterial activity against methicillin-resistant Staphylococcus aureus ATCC 33591 in presence of divalent Ca2+; assay type: functional
Outline: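 MIC set up as in the standard TSB broth microdilution (log-phase inoculum at 10^6 CFU/mL, complete growth inhibition end point). The medium was TSB prepared in DI water with CaCl2 added to 2 mM.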

Escherichia coli [9] = assay: Antibacterial activity against Escherichia coli ATCC 25922 in presence of divalent Ca2+; assay type: functional; outline: as §1

Structure (SMILES): CCCCCCCCCC(=O)N[C@@H](CCCCN)CN1CC(=O)N(c2ccc(N3CN(C[C@H](CCCCN)NC(=O)CCCCCCCCC)CC3=O)cc2)C1
- Activity (Escherichia coli [1]): Active
- MIC (Klebsiella pneumoniae [2]): 5 µg/mL
- MIC (Klebsiella pneumoniae [3]): 7 µg/mL
- Activity (Cell membrane [4]): Active
- Activity (Cell membrane [5]): Active
- MIC [6]: 5 µg/mL (≈ 6.38 µM)
- Activity (Cell membrane [7]): Active
- IC50 (HeLa): 74.8 µg/mL (≈ 95.5 µM)
- MIC (Escherichia coli [8]): 5 µg/mL
- MIC (Staphylococcus aureus): 2 µg/mL
- MIC (Escherichia coli [9]): 7 µg/mL
